{
  "source": "ChEMBL document CHEMBL1144414",
  "about": "“C-5-disubstituted barbiturates as potential molecular probes for noninvasive matrix metalloproteinase imaging” (J Med Chem, 2005)",
  "key": {"[1]": {"biological_target": "T1, 72 kDa type IV collagenase (Homo sapiens, UniProt P08253)", "T1 sequence (P08253 whole entry)": "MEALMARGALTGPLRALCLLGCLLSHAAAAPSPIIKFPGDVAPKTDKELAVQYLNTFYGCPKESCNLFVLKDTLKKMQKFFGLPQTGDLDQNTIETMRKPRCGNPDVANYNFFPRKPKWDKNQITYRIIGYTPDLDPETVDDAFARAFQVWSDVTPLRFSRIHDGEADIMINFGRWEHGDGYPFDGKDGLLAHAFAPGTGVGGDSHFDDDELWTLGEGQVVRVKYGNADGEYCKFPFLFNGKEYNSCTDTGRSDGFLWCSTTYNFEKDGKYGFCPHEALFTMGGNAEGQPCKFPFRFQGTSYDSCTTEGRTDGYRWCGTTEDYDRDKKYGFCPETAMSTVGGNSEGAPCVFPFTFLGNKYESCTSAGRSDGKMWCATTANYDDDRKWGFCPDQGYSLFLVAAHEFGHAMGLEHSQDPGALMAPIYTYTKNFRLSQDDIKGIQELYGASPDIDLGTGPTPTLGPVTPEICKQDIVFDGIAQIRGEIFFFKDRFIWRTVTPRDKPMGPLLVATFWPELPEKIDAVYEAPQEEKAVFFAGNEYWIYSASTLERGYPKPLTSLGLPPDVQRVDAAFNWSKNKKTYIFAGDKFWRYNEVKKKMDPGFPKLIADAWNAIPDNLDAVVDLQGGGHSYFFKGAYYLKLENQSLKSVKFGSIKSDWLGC", "assay": "In vitro inhibition of human Matrix metalloprotease 2", "method_in_brief": "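Human active MMP-2 (1 nM) preincubated with inhibitor (10 pM to 1 mM) in 50 mM Tris·HCl pH 7.5, 0.2 M NaCl, 5 mM CaCl2, 20 µM ZnSO4, 0.05% Brij 35, 37 °C, 30 min. Fluorogenic Mca-Pro-Leu-Gly-Leu-Dpa-Ala-Arg-NH2 substrate (10 µL of 50 µM into 90 µL) added. Fluorescence (ex 330/em 390 nm) followed at 37 °C. Initial 10-min rates fitted by nonlinear regression for IC50.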"}, "[2]": {"organism": "Homo sapiens", "assay": "Ratio of IC50 for human Matrix metalloprotease 2 binding and Matrix metalloprotease 9"}, "[3]": {"biological_target": "T2, Matrix metalloproteinase-9 (Homo sapiens, UniProt P14780)", "T2 sequence (P14780 whole entry)": "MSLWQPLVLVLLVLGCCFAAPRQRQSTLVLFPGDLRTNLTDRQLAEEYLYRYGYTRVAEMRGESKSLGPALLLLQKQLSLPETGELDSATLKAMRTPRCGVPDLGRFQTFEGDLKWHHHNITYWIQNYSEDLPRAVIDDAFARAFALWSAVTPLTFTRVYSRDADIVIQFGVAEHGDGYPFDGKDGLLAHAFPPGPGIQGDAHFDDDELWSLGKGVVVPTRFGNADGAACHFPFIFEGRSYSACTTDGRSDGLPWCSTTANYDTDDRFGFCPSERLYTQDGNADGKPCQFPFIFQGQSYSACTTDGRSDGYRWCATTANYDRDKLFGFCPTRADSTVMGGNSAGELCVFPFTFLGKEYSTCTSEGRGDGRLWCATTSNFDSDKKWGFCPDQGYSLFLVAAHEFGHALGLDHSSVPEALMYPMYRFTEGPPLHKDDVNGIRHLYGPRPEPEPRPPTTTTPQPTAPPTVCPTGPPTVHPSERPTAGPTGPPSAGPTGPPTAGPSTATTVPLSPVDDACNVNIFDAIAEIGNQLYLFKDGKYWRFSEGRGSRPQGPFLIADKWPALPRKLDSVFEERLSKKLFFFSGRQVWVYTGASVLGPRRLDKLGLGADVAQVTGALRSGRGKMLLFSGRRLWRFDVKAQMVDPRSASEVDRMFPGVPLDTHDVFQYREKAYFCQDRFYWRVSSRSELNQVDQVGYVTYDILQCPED", "assay": "(§1) In vitro inhibition of human Matrix metalloprotease 9", "method_in_brief": "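Human active MMP-9 (2 nM) preincubated 30 min at 37 °C with inhibitor (10 pM to 1 mM) in 50 mM Tris·HCl pH 7.5, 0.2 M NaCl, 5 mM CaCl2, 20 µM ZnSO4, 0.05% Brij 35. Fluorogenic Mca-Pro-Leu-Gly-Leu-Dpa-Ala-Arg-NH2 substrate added from a 50 µM stock. Fluorescence (ex 330/em 390 nm) followed at 37 °C. Initial 10-min linear rates versus dose; IC50 by nonlinear regression.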"}, "[4]": {"assay": "Partition coefficient (logD7.4)", "format": "physicochemical", "details": "octanol/water, pH 7.4; call rule not given here"}, "[5]": {"biological_target": "T2, Matrix metalloproteinase-9", "assay": "In vitro inhibition of human Matrix metalloprotease 9; I.A.=inactive", "method_in_brief": "(§2)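 Human active enzyme, MMP-2 at 1 nM or MMP-9 at 2 nM, preincubated 30 min at 37 °C with inhibitor (10 pM to 1 mM) in 50 mM Tris·HCl pH 7.5, 0.2 M NaCl, 5 mM CaCl2, 20 µM ZnSO4, 0.05% Brij 35. Mca-PLGL-Dpa-AR-NH2 substrate added, fluorescence followed at 37 °C (ex 330/em 390 nm). Initial 10-min rates fitted by nonlinear regression for IC50.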"}, "[6]": {"biological_target": "T1, 72 kDa type IV collagenase", "assay": "In vitro inhibition of human Matrix metalloprotease 2; I.A.=inactive", "method_in_brief": "as §2"}, "[7]": {"biological_target": "T2, Matrix metalloproteinase-9", "assay": "as §1", "remark": "listed apart in the source"}},
  "data": [
    {"smiles": "C[Si](C)(C)c1ccc(N2CCN(C3(c4ccc(Oc5ccc(Br)cc5)cc4)C(=O)NC(=O)NC3=O)CC2)cc1", "values": [
      {"measurement": "IC50", "setting": "[1]", "result": 1500, "unit": "nM"},
      {"measurement": "Selectivity", "setting": "[2]", "result": 2.7},
      {"measurement": "IC50", "setting": "[3]", "result": 550, "unit": "nM"},
      {"measurement": "logD", "setting": "[4]", "result": 8.32}
    ]},
    {"smiles": "O=C1NC(=O)C(c2ccc(Oc3ccc(Br)cc3)cc2)(N2CCN(c3ccc(F)cc3)CC2)C(=O)N1", "values": [
      {"measurement": "Selectivity", "setting": "[2]", "result": 0.63},
      {"measurement": "logD", "setting": "[4]", "result": 6.11}
    ]},
    {"smiles": "O=C(O)CCN1CCN(C2(c3ccc(Oc4ccc(Br)cc4)cc3)C(=O)NC(=O)NC2=O)CC1", "values": [
      {"measurement": "IC50", "setting": "[1]", "result": 85, "unit": "nM"},
      {"measurement": "Selectivity", "setting": "[2]", "result": 3.3},
      {"measurement": "IC50", "setting": "[3]", "result": 26, "unit": "nM"},
      {"measurement": "logD", "setting": "[4]", "result": 0.81}
    ]},
    {"smiles": "CC(C)[C@@H](NS(=O)(=O)c1ccc(C#CCCCC[18F])cc1)C(=O)O", "values": [
      {"measurement": "IC50", "setting": "[1]", "result": 1900, "unit": "nM"}
    ]},
    {"smiles": "O=C1NC(=O)C(c2ccc(Oc3ccc(Br)cc3)cc2)(N2CCN(C(=O)c3cccc(I)c3)CC2)C(=O)N1", "values": [
      {"measurement": "IC50", "setting": "[1]", "result": 15, "unit": "nM"},
      {"measurement": "Selectivity", "setting": "[2]", "result": 0.75},
      {"measurement": "IC50", "setting": "[3]", "result": 20, "unit": "nM"},
      {"measurement": "logD", "setting": "[4]", "result": 5.86}
    ]},
    {"smiles": "COCCN1CCN(C2(c3ccc(Oc4ccc(OC)cc4)cc3)C(=O)N(C)C(=O)N(C)C2=O)CC1", "values": [
      {"measurement": "IC50", "setting": "[5]", "result": "Not Active"},
      {"measurement": "IC50", "setting": "[6]", "result": "Not Active"},
      {"measurement": "logD", "setting": "[4]", "result": 0.95}
    ]},
    {"smiles": "CC(C)[C@@H](NS(=O)(=O)c1ccc(NC(=O)c2ccc(O[11CH3])cc2)cc1)C(=O)O", "values": [
      {"measurement": "IC50", "setting": "[1]", "result": 110, "unit": "nM"},
      {"measurement": "IC50", "setting": "[7]", "result": 200, "unit": "nM"}
    ]},
    {"smiles": "O=C1NC(=O)C(c2ccc(Oc3ccc(Br)cc3)cc2)(N2CCN(c3ccc(I)cc3)CC2)C(=O)N1", "values": [
      {"measurement": "IC50", "setting": "[1]", "result": 86, "unit": "nM"},
      {"measurement": "Selectivity", "setting": "[2]", "result": 8.6},
      {"measurement": "IC50", "setting": "[3]", "result": 10, "unit": "nM"},
      {"measurement": "logD", "setting": "[4]", "result": 7.22}
    ]},
    {"smiles": "COc1ccc(Oc2ccc(C3(N4CCN(CCO)CC4)C(=O)NC(=O)NC3=O)cc2)cc1", "values": [
      {"measurement": "Selectivity", "setting": "[2]", "result": 1.5},
      {"measurement": "logD", "setting": "[4]", "result": 1.79}
    ]},
    {"smiles": "O=C1NC(=O)C(c2ccc(Oc3ccc(Br)cc3)cc2)(N2CCN(c3ccc([N+](=O)[O-])cc3)CC2)C(=O)N1", "values": [
      {"measurement": "IC50", "setting": "[1]", "result": 16, "unit": "nM"},
      {"measurement": "Selectivity", "setting": "[2]", "result": 0.28},
      {"measurement": "IC50", "setting": "[3]", "result": 57, "unit": "nM"},
      {"measurement": "logD", "setting": "[4]", "result": 6.27}
    ]},
    {"smiles": "O=C1NC(=O)C(c2ccc(Oc3ccc(Br)cc3)cc2)(N2CCN(CCO)CC2)C(=O)N1", "values": [
      {"measurement": "Selectivity", "setting": "[2]", "result": 2.3},
      {"measurement": "logD", "setting": "[4]", "result": 3.42}
    ]},
    {"smiles": "O=C1NC(=O)C(c2ccc(Oc3ccc(Br)cc3)cc2)C(=O)N1", "values": [
      {"measurement": "IC50", "setting": "[1]", "result": 3700, "unit": "nM"},
      {"measurement": "logD", "setting": "[4]", "result": 0.41}
    ]},
    {"smiles": "O=C1NC(=S)NC(=O)C1(c1ccc(Oc2ccc(Br)cc2)cc1)N1CCN(CCO)CC1", "values": [
      {"measurement": "IC50", "setting": "[1]", "result": 7.21, "unit": "nM"},
      {"measurement": "logD", "setting": "[4]", "result": 3.85}
    ]},
    {"smiles": "O=C1NC(=O)C(c2ccc(Oc3ccc(Br)cc3)cc2)(N2CCNCC2)C(=O)N1", "values": [
      {"measurement": "IC50", "setting": "[1]", "result": 5, "unit": "nM"},
      {"measurement": "Selectivity", "setting": "[2]", "result": 2.5},
      {"measurement": "IC50", "setting": "[3]", "result": 2, "unit": "nM"},
      {"measurement": "logD", "setting": "[4]", "result": 3.04}
    ]},
    {"smiles": "O=C1NC(=O)C(c2ccc(Oc3ccc(I)cc3)cc2)(N2CCN(CCO)CC2)C(=O)N1", "values": [
      {"measurement": "Selectivity", "setting": "[2]", "result": 3.5},
      {"measurement": "logD", "setting": "[4]", "result": 3.68}
    ]},
    {"smiles": "NCCN1CCN(C2(c3ccc(Oc4ccc(Br)cc4)cc3)C(=O)NC(=O)NC2=O)CC1", "values": [
      {"measurement": "IC50", "setting": "[1]", "result": 10, "unit": "nM"},
      {"measurement": "Selectivity", "setting": "[2]", "result": 0.71},
      {"measurement": "IC50", "setting": "[3]", "result": 14, "unit": "nM"},
      {"measurement": "logD", "setting": "[4]", "result": 0.78}
    ]},
    {"smiles": "CC(C)N1CCN(C2(c3ccc(Oc4ccc(Br)cc4)cc3)C(=O)NC(=O)NC2=O)CC1", "values": [
      {"measurement": "Selectivity", "setting": "[2]", "result": 26},
      {"measurement": "logD", "setting": "[4]", "result": 4.47}
    ]},
    {"smiles": "O=C1NC(=O)C(c2ccc(Oc3ccc(Br)cc3)cc2)(N2CCN(CCBr)CC2)C(=O)N1", "values": [
      {"measurement": "IC50", "setting": "[1]", "result": 30, "unit": "nM"},
      {"measurement": "Selectivity", "setting": "[2]", "result": 1.2},
      {"measurement": "IC50", "setting": "[3]", "result": 26, "unit": "nM"},
      {"measurement": "logD", "setting": "[4]", "result": 4.67}
    ]}
  ]
}
